Assay results of several laboratories.
Protocols differ between the studies behind these lines. ≈ marks a conversion by molar mass, not a printed value.

For `Fc1ccc(Nc2c(-c3ccccn3)nc3ccccn23)cc1`, the IC50 was 8.11 µM (Leishmania infantum; parasite growth; intracellular, amastigote).
`N#Cc1c(-c2ccc(Cl)cc2)nc2n(c1=O)NC(c1ccccc1O)N2C(Cc1c[nH]c2ccccc12)C(=O)O` (centres unmarked) gave an inhibition zone of 34 mm (Streptococcus pyogenes; microbial growth; ATCC19615; 15 µg/mL, 24 h).
The IC50 of `O=C(N[C@@H](Cc1ccccc1)C(=O)c1ncc(-c2ccccc2)o1)[C@H](Cc1ccccc1)NC(=O)N1CCOCC1` is reported as over 64 µM (Leishmania infantum; parasite growth; intracellular, amastigote).
The MIC of `CCCCC(=O)N1C(=O)/C(=C(/C)O)C(=O)C1CC(C)C` (centres unmarked) is reported as over 200 µg/mL (Stenotrophomonas maltophilia; microbial growth; ATCC13637).
With `C[Si](C)(C)c1cc(C(=O)[C@H](Cc2ccccc2)NC(=O)[C@H](Cc2ccccc2)NC(=O)N2CCOCC2)no1` (single isomer, unassigned) the IC50 was over 64 µM (Leishmania infantum; parasite growth; intracellular, amastigote).
For `C/C(O)=C1\C(=O)C(CC(C)C)N(C(=O)CCCCCc2ccccc2)C1=O` (centres unmarked), the MIC was over 200 µg/mL (Stenotrophomonas maltophilia; microbial growth; ATCC13637).
For `O=C(N[C@@H](Cc1ccccc1)C(=O)c1cc(-c2ccccc2)on1)[C@H](Cc1ccccc1)NC(=O)N1CCOCC1` (single isomer, unassigned), the IC50 was over 64 µM (Leishmania infantum; parasite growth; intracellular, amastigote).
`CC(=O)C1=C(C)N2NC(c3ccccc3O)N(C(Cc3c[nH]c4ccccc34)C(=O)O)C2=NC1c1ccc(Cl)cc1` (centres unmarked) gave an inhibition zone of 30 mm (Streptococcus pyogenes; microbial growth; ATCC19615; 15 µg/mL, 24 h).
`O=C1NC(=S)N/C1=C\c1ccc(-c2ccc(N(c3ccccc3)c3ccccc3)cc2)cc1` gave an MIC of over 1000 µg/mL (Streptococcus mutans; microbial growth, broth dilution; ATCC25175).
With `O=C(N[C@@H](Cc1ccccc1)C(=O)c1nc2ccccc2o1)[C@H](Cc1ccccc1)NC(=O)N1CCOCC1` the IC50 was over 64 µM (Leishmania infantum; parasite growth; intracellular, amastigote).
For `O=C1NC(=S)S/C1=C\c1c2ccccc2c(-c2ccc(N(c3ccccc3)c3ccccc3)cc2)c2ccccc12`, the MBC was over 1000 µg/mL (Streptococcus pyogenes; microbial killing, broth dilution; ATCC19615).
For `CC(=O)C1=C(C)N2NC(c3ccccc3O)N(C(C)C(=O)O)C2=NC1c1ccc(Cl)cc1` (centres unmarked), the inhibition zone was 17 mm (Streptococcus pyogenes; microbial growth; ATCC19615; 15 µg/mL, 24 h).
`O=C(Nc1ccccc1-c1ccc(F)c(F)c1)c1nccnc1C(F)(F)F` has an EC50 of over 100 µg/mL (Diaporthe citri; microbial growth).
For `CCOC(=O)C1=C(C)N2NC(C)(c3ccccc3O)N(C(C)C(=O)O)C2=NC1c1ccc(Cl)cc1` (centres unmarked), the inhibition zone was 14 mm (Streptococcus pyogenes; microbial growth; ATCC19615; 10 µg/mL, 24 h).
`c1ccc(-c2c(-c3ccccn3)nc3n2CCC3)cc1` has an EC50 of 2000 nM (Leishmania infantum; parasite growth; 5 days, intracellular, amastigote).
`CC(C(=O)O)N1C2=NC(c3ccc(Cl)cc3)C3=C(OC(C)(C)OC3=O)N2NC1(C)c1ccccc1O` (centres unmarked) gave an inhibition zone of 22 mm (Streptococcus pyogenes; microbial growth; ATCC19615; 15 µg/mL, 24 h).
With `O=C1C(=Cc2ccc(O)c(O)c2)Oc2ccccc21` the inhibition was 40% (Streptococcus mutans; microbial growth; UA159; 50 µM).
The inhibition zone of `CCOC(=O)C1=C(C)N2NC(C)(c3ccccc3O)N(C(Cc3c[nH]c4ccccc34)C(=O)O)C2=NC1c1ccc(Cl)cc1` (centres unmarked) is reported as 17 mm (Streptococcus pyogenes; microbial growth; ATCC19615; 10 µg/mL, 24 h).
`O=C(O)CN1C(=O)/C(=C/c2c3ccccc3c(-c3ccc(N(c4ccccc4)c4ccccc4)cc3)c3ccccc23)SC1=S` has an MBC of over 1000 µg/mL (Streptococcus pyogenes; microbial killing, broth dilution; ATCC19615).
For `O=C(N[C@@H](Cc1ccccc1)C(=O)c1cc(-c2ccccc2)no1)[C@H](Cc1ccccc1)NC(=O)N1CCOCC1` (mixture of isomers), the IC50 was over 64 µM (Leishmania infantum; parasite growth; intracellular, amastigote).
For `O=C1C(=Cc2ccccc2)Oc2ccccc21`, the inhibition was 80% (Streptococcus mutans; microbial growth; UA159; 50 µM).
With `c1ccc(-c2nc3n(c2-c2ccncc2)CCC3)nc1` the EC50 was over 63100 nM (Leishmania infantum; parasite growth; 5 days, intracellular, amastigote).
The IC50 of `CCCCCCCCCCCCCCCCC#CC(=O)O` is reported as 11.7 µM (Leishmania infantum; parasite growth; mouse Splenocyte; 72 h, intracellular, amastigote).
The IC50 of `O=C(N[C@@H](Cc1ccccc1)C(=O)c1ncc(-c2ccccc2)s1)[C@H](Cc1ccccc1)NC(=O)N1CCOCC1` is reported as 32.5 µM (Leishmania infantum; parasite growth; intracellular, amastigote).
The IC50 of `c1ccc(-c2nc3n(c2-c2cccnc2)CCC3)nc1` is reported as over 64 µM (Leishmania infantum; parasite growth; intracellular, amastigote).
For `O=C(O)CN1C(=O)/C(=C/c2ccc(-c3ccc(N(c4ccccc4)c4ccccc4)cc3)cc2)SC1=S`, the MBC was over 1000 µg/mL (Streptococcus mutans; microbial killing, broth dilution; ATCC25175).
With `Fc1ccc(NCc2c(-c3ccccn3)nc3ccccn23)cc1` the IC50 was over 64 µM (Leishmania infantum; parasite growth; intracellular, amastigote).
For `O=C1NC(=S)N/C1=C\c1ccc(-c2ccc(N(c3ccccc3)c3ccccc3)cc2)c2ccccc12`, the MIC was over 1000 µg/mL (Streptococcus pyogenes; microbial growth, broth dilution; ATCC19615).
The EC50 of `CC(C)CN(c1ccc(F)cc1)c1c(-c2ccccn2)nc2ccccn12` is reported as 794 nM (Leishmania infantum; parasite growth; 5 days, intracellular, amastigote).
The inhibition zone of `CCOC(=O)C1=C(C)N2NC(c3ccccc3O)N(C(Cc3c[nH]c4ccccc34)C(=O)O)C2=NC1c1ccc(Cl)cc1` (centres unmarked) is reported as 32 mm (Streptococcus pyogenes; microbial growth; ATCC19615; 15 µg/mL, 24 h).
With `O=C(O)CN1C(=O)/C(=C/c2ccc(-c3ccc(N(c4ccccc4)c4ccccc4)cc3)c3ccccc23)NC1=S` the MIC was over 1000 µg/mL (Streptococcus pyogenes; microbial growth, broth dilution; ATCC19615).
The EC50 of `CN(c1ccc(F)cc1)c1c(-c2ccc(F)cn2)nc2ccccn12` is reported as 1260 nM (Leishmania infantum; parasite growth; intracellular, amastigote).
`C/C(O)=C1\C(=O)C(CC(C)C)N(C(=O)C=Cc2ccccc2)C1=O` (centres unmarked) gave an MIC of over 200 µg/mL (Stenotrophomonas maltophilia; microbial growth; ATCC13637).
The MIC of `O=C(O)CN1C(=O)/C(=C/c2ccc(-c3ccc(N(c4ccccc4)c4ccccc4)cc3)c3ccccc23)SC1=S` is reported as 1000 µg/mL (≈ 1750 µM) (Streptococcus pyogenes; microbial growth, broth dilution; ATCC19615).
`Fc1ccc(Nc2c(-c3ccccn3)nc3ccccn23)nc1` gave an EC50 of over 63100 nM (Leishmania infantum; parasite growth; 5 days, intracellular, amastigote).
